From PubChem
A selection: hits, their analogues and other compounds. The true share with any hit is near 2.4%.
Myeloid diff 2 = induction of myeloid progenitor differentiation, primary screen, cell-based, flow cytometry, MLPCN library; 360,000 tested, 1% active; ER-HoxA9 myeloid progenitors, lysozyme-GFP differentiation; calls only at 10 µM; AID 624256, 2012;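 active = normalized GFP-positive differentiation at or above the plate's own cutoff, the solvent-only control mean plus 3 SD; inconclusive = no clear call, values can overlap the other calls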;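 note: cells exposed to compound for four days before flow analysis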
MT1-MMP act inh = blockers of MT1-MMP proenzyme processing, primary screen, HT1080 RFP-PRO-GFP cells, GFP/RFP fluorescence | GFP/RFP ratio change, % at 20 µM | Matrix metalloproteinase-14 (Homo sapiens), P50281 | GFP/RFP ratio fluorescence, overnight; percent of plate control window, DMSO zero | AID 651647, 2012 | 360,000 tested, 0.061% active;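 active = GFP/RFP ratio change of at least 30% with cell ATP level not reduced by more than half and red fluorescence within 50% of control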
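Assay system – RFP-PRO-GFP reporter HT1080 cells · Compound dosing – single dose of 20 µM compound, 1% DMSO final · Incubation – overnight compound exposure at 37 °C · Measure – GFP/RFP fluorescence ratio · Benchmarks – DMSO wells and RFP-L50D-GFP cells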
DAGLB inhibitor = DAGLB lipase inhibitors, primary screen, biochemical, fluorescence, HTS; Diacylglycerol lipase-beta (Homo sapiens), Q8NCG7; 340,000 tested, 0.059% active; inhibition, % at 5.17 µM; AID 504411, 2011; HEK293T DAGLB membrane lysate, EnzChek fluorogenic substrate; in the data active = inhibition above about 34%;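 note: 0% = enzyme with vehicle and 100% = wells lacking enzyme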
SENP1 inh = human SENP1 catalytic domain inhibitors, primary screen, biochemical, FRET, uHTS; recombinant SENP1 catalytic domain, CyPet-SUMO1-YPet FRET cleavage; inhibition, % at 10 µM; 360,000 tested, 0.21% active; AID 624204, 2012;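 active = inhibition at least 30% at 10 µM, raw YFP signal under a set limit, fluorescence ratio 0.5 to 1.5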;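 note: 0% = enzyme with DMSO and 100% = no enzyme wells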
Target sequence (Q9P0U3 419-644 limits assumed): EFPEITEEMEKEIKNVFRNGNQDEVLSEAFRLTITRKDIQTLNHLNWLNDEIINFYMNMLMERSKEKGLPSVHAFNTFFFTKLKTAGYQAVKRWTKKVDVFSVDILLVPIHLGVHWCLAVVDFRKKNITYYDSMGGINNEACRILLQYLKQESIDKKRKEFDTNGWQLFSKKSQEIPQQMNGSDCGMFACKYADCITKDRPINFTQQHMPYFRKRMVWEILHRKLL
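Compound: 10 µM single point, 0.5% DMSO; Test system: hSENP1 catalytic domain, recombinant; Timing: 50 min reaction at room temperature; Technique: FRET, CFP and YFP emission; Control set: no-enzyme wells low, DMSO-plus-enzyme wells high control.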
NRP1-CendR mod = modulators of CendR peptide binding to NRP-1, primary screen, biochemical, fluorescence polarization, uHTS; 360,000 tested, 0.85% active; AID 602438, 2012; inhibition, % at 25 µM; FAM-RPARPAR peptide binding to NRP-1; Neuropilin-1 (Homo sapiens), O14786;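 active = inhibition or corrected inhibition above about 18%, plus a signal ratio from 0.5 to 1.5, limit read from the data, passing the limit was not always enough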
beta cell repl = inducers of MIN6 beta-cell proliferation, primary screen, ATP luminescence, uHTS | AID 2380, 2010 | proliferation, % at 10 µM | MIN6 cells proliferation, ATPlite luminescence, 48 h; cells starved in 0.2% serum; 100% = growth in 10% serum | 330,000 tested, 0.29% active;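 active = compounds whose signal lies at least 3.5 SD above the mean of all wells on their plate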;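 note: 0% = DMSO-treated cells in low-serum medium and 100% = 10% serum control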
The depositor's hits bear a star; i = inactive; ? = inconclusive; . = not tested or not shown; + = active, no number; ! = a repeat was not active.

SMILES	Myeloid diff 2	MT1-MMP act inh	DAGLB inhibitor	SENP1 inh	NRP1-CendR mod	beta cell repl
CN(C)CCn1c(=O)n(-c2ccc(F)cc2)c(=O)c2c3c(sc21)CCCCC3	i	-4	-3	-1	35*	-1
NS(=O)(=O)c1ccc(CCNC(=O)c2cc(-c3ccccc3)nc3ccccc23)cc1	i	-3	0	0	30*	0
O=S(=O)(Cc1ccccc1)Nc1ccc(F)cc1	i	0	0	0	-6	-2
COc1ccc(/C=C2\C(=O)OCc3cc(OC)c(OC)cc32)cc1OC	i	-1	2	0	25*	2
N#Cc1c(SCc2ccc(Cl)cc2)sc(C(=O)c2ccccc2)c1N	i	2	-9	-11	-1	-4
NC(=O)N/N=C/c1ccc(-c2ccc([N+](=O)[O-])cc2)o1	i	1	2	-34	-24	0
Oc1ccc(C[C@@H]2CNCCN2CCc2cccc3ccccc23)cc1	+	-8	-8	2	-15	-8
COc1ccc(CCNC(=O)C2CC(c3ccccc3[N+](=O)[O-])=NO2)cc1 (stereo unspecified)	i	-3	-1	0	12	-2
C#CCSc1nnc(-c2cccc3ccccc23)o1	+	6	-8	5	-7	1
O=[N+]([O-])c1ccc(Sc2cccc[n+]2[O-])c2nonc12	.	-130	1	41*	34*	.
CCC(=O)NC1=C(Nc2ccc(N)cc2)C(=O)c2ccccc2C1=O	+	4	2	8	-5	0
Cc1cccc(OCC(=O)N2CCN(c3nnc(-c4ccccc4)c4ccccc34)CC2)c1	i	-5	-5	1	7	-4
O=C(CSc1nnc(Cc2ccccc2)n1-c1cccc(Cl)c1)N1CCOCC1	i	-4	2	2	4	-3
COC(=O)CCCC1=CC2=C(c3ccccc3)C(=O)C(C)(OC(=O)C3CCCC3)C(=O)C2=CN1C1CCCC1 (stereo unspecified)	i	-9	7	-17	30*	-5
CCOC(=O)C1(Cc2ccc(OC)cc2)CCN(C(=O)CCn2cccn2)CC1	i	4	1	3	-6	1
Cc1ccc(NC(=S)N/C(=N/S(=O)(=O)c2ccccc2)c2ccccc2)cc1	i	1	-3	1	22*!	-3
O=c1[nH]c(Nc2ccccc2)cc2cc(Br)ccc12	i	-2	-5	-113	-16	-5
Cc1cc2c(cc1S(=O)(=O)NC1CCCCC1C)OCC(=O)N2 (stereo unspecified)	i	4	0	2	40*	2
CC(=O)NC(=S)Nc1ccc(S(=O)(=O)N2CCOCC2)cc1	i	0	3	-1	3	5
Cc1ccc(-c2noc(CCC(=O)NCC3CCCO3)n2)cc1 (stereo unspecified)	i	-1	-1	1	-6	4
C=CCn1c(NCCc2ccccc2)nc2c1c(=O)n(C)c(=O)n2C	i	-7	-1	0	-2	-2
N=C(N)n1ncc2c1CCCC2=O	i	8	.	-3	2	.
Cc1sc2ncnc(NCCCO)c2c1C	i	0	2	-2	-6	-1
Cn1c(=O)c2nc3ccccc3nc2n(C)c1=O	i	1	0	-77	9	3
COc1cc(NC(=O)CCNC(=O)Cn2cnc3sc4c(c3c2=O)CCCC4)cc(OC)c1OC	+	-1	-4	1	15	0
SMILES	Myeloid diff 2	MT1-MMP act inh	DAGLB inhibitor	SENP1 inh	NRP1-CendR mod	beta cell repl
COc1cccc(-c2nnc(NC(=O)c3ccc(S(=O)(=O)N4CC(C)OC(C)C4)cc3)o2)c1 (stereo unspecified)	+	7	2	1	-13	-2
COC(=O)Cc1ccc(NC(=S)NCCSc2ccc(C)cc2)cc1	i	5	-4	-1	29*	-6
O=C(O)c1ccc(N2CCCCCC2)c(N2C(=O)c3ccccc3C2=O)c1	i	2	1	1	26*	-1
O=C(Cc1ccc([N+](=O)[O-])cc1)Nc1cccc(C(=O)N2CCOCC2)c1	i	0	2	2	12	-3
CC(C)CNC(=O)NC(=O)CSc1nc2ccccc2n1CC(C)C	i	-2	-3	-1	-20	-2
CC1(C(=O)NC2CCCC2)CCC(=O)N1CCc1c[nH]c2ccccc12 (stereo unspecified)	i	-1	.	-2	-5	.
CCN(CC)C(=O)c1sc2nc(-c3cccs3)cc(-c3ccc(Cl)cc3)c2c1N	i	-38	-6	-17	-28	-4
O=C(NCCc1ccccc1)c1ccc2[nH]c(=O)c(=O)[nH]c2c1	i	-1	-6	-2	17	0
N/C(=N\OC(=O)CCC(=O)O)c1ncc(C(F)(F)F)cc1Cl	+	0	0	0	19	0
Cc1cc(NC(=O)CCCC(=O)NCc2ccccc2)no1	i	-6	-3	3	36*	1
Cc1cc(N)n(Cc2cccs2)n1	i	-3	-4	-2	12	0
Cc1onc(-c2ccc(Cl)cc2)c1-c1ccnc(SCC(=O)Nc2ccc(C(C)C)cc2)n1	i	-2	-17	-1	-9	-2
NS(=O)(=O)c1ccc(NC(=O)c2cc(=O)c3ccccc3o2)cc1	i	2	0	-2	-3	0
COc1ccc2c(C)cc(SCC(=O)NC3CCCCC3)nc2c1	i	-7	-1	2	4	-1
COc1ccc(N2CCN(Cc3nnnn3C3CCCCC3)CC2)cc1	i	9	-1	0	23*	-2
